Experimental data reported in ChEMBL document CHEMBL1140209, “Synthesis and pharmacological characterization of novel druglike corticotropin-releasing factor 1 antagonists” (J Med Chem, 2008).
Calls of active or inactive are those of the source. No cut-off for these calls is given here.

Experiments:
[1] = target: T1, Corticotropin-releasing factor receptor 1 (Homo sapiens, UniProt P34998); assay: Displacement of [125I]sauvagine from human recombinant CRF1 receptor expressed in CHO cells; assay type: cell-based
T1 sequence (P34998 whole entry): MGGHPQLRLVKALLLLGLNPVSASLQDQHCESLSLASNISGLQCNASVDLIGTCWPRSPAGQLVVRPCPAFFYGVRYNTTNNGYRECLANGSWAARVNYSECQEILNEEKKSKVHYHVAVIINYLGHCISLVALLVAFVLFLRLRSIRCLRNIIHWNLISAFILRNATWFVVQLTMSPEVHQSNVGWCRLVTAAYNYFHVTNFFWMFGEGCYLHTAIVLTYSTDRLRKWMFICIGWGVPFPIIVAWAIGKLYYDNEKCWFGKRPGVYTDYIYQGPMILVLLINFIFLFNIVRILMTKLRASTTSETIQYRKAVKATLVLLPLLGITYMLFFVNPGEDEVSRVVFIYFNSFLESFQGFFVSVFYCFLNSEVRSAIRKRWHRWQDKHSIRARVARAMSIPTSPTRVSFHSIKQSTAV

[2] = Half life in marmoset at 1 mg/kg, iv or 10 mg/kg, po; assay type: ADME, organism-based, Callithrix jacchus; conditions: in vivo
Meriones unguiculatus [3] = assay: Anxiolytic activity in po dosed Mongolian gerbils forepaw treading model assessed as reduction of time spent in CRF-induced piano playing behavior administered 1 hr before CRF challenge; assay type: functional, organism-based
Meriones unguiculatus [4] = assay: Anxiolytic activity in Mongolian gerbils forepaw treading model assessed as reduction of time spent in CRF-induced piano playing behavior at 30 mg/kg, po administered 360 mins before CRF challenge; assay type: functional, organism-based; set-up: dose 30 mg/kg
[5] = target: T1, Corticotropin-releasing factor receptor 1; assay: Antagonist activity at human CRF1 receptor expressed in CHO cells assessed as effect on sauvagine-induced cAMP production; assay type: functional, cell-based; conditions: read-out: pA2 (converted)
Summary of the method: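 CHO cells transfected with human CRF1 receptor; sauvagine concentration-response curves for cAMP were run with increasing antagonist concentrations and analysed by Schild plot (n = 6). Potency was taken as pA2, the concentration that doubles the sauvagine ED50. Antagonist alone, up to 10 µM, was also tested on cAMP without sauvagine.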

[6] = Volume of distribution at steady state in marmoset at 1 mg/kg, iv or 10 mg/kg, po; assay type: ADME, organism-based, Callithrix jacchus; conditions: in vivo, read-out: Vdss
Meriones unguiculatus [7] = assay: Anxiolytic activity in Mongolian gerbils forepaw treading model assessed as reduction of time spent in CRF-induced piano playing behavior at 30 mg/kg, po administered 60 mins before CRF challenge; assay type: functional, organism-based; set-up: dose 30 mg/kg
Callithrix jacchus [8] = assay: Anxiolytic activity in po dosed marmoset assessed as reduction of number of postures by marmoset human threat test; assay type: functional, organism-based
[9] = Ratio of drug level in brain to plasma in rat at 1 mg/kg, iv after 1 hr; assay type: ADME, organism-based; set-up: dose 1 mg/kg, route intravenous; conditions: brain and plasma
[10] = Ratio of drug level in brain to plasma in gerbil at 10 mg/kg, po after 1 hr; assay type: ADME, organism-based; set-up: dose 10 mg/kg, route oral; conditions: gerbillinae, brain and plasma
Callithrix jacchus [11] = assay: Toxic sedative effect in po dosed marmoset assessed as effect on number of physiological jumps; assay type: toxicity, organism-based; conditions: in vivo
Meriones unguiculatus [12] = assay: Anxiolytic activity in Mongolian gerbils forepaw treading model assessed as reduction of time spent in CRF-induced piano playing behavior at 30 mg/kg, po administered 180 mins before CRF challenge; assay type: functional, organism-based; set-up: dose 30 mg/kg
[13] = Volume of distribution at steady state in rat at 1 mg/kg, iv or 10 mg/kg, po; assay type: ADME, organism-based; conditions: in vivo, read-out: Vdss
[14] = Plasma clearance in marmoset at 1 mg/kg, iv or 10 mg/kg, po; assay type: ADME, organism-based, Callithrix jacchus
[15] = target: T2, Corticotropin-releasing factor receptor 2 (Homo sapiens) (UniProt Q13324); assay: Antagonist activity at human CRF2 receptor expressed in CHO cells assessed as effect on sauvagine-induced cAMP production; assay type: functional, cell-based
T2 sequence (whole entry): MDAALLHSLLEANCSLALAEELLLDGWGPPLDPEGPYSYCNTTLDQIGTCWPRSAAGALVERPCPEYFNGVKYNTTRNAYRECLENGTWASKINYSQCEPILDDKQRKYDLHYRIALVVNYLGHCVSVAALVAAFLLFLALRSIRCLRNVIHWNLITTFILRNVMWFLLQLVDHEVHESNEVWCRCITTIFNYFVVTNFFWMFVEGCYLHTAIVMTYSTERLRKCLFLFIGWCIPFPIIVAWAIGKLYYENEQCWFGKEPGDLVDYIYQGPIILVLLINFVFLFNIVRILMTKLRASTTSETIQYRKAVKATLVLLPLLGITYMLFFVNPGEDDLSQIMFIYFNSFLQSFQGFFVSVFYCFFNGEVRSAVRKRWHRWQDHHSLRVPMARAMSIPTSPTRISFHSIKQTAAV
Summary of the method: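 CHO cells expressing human CRF2 receptor; cAMP was stimulated with 0.5 nM sauvagine, and the antagonist was tested at concentrations up to 10 µM.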

[16] = Half life in rat at 1 mg/kg, iv or 10 mg/kg, po; assay type: ADME, organism-based; conditions: in vivo
[17] = Plasma clearance in rat at 1 mg/kg, iv or 10 mg/kg, po; assay type: ADME, organism-based
[18] = Oral bioavailability in marmoset at 10 mg/kg; assay type: ADME, organism-based, Callithrix jacchus; conditions: in vivo
Rattus norvegicus = assay: Anxiolytic activity in ip dosed ultrasonic vocalization rat model assessed as reduction of vocalization duration administered 30 mins before ultrasonic vocalizations; assay type: functional, organism-based
[19] = Oral bioavailability in rat at 10 mg/kg; assay type: ADME, organism-based; conditions: in vivo

Row | SMILES | IC50 [1] | also measured
1 | COc1ccc(N2CCc3c(-n4ccc(N5CCN(C)C5=O)n4)cc(C)nc32)c(C)c1 | 794 nM | 
2 | COc1ccc(N2CCc3c(-n4ccc(N5CCNS5(=O)=O)n4)cc(C)nc32)c(C)c1 | 309 nM | 
3 | COc1ccc(N2CCc3c(-n4ccc(N5CCCNC5=O)n4)cc(C)nc32)c(C)c1 | 145 nM | 
4 | Cc1cc(-n2ccc(N3CCNC3=O)n2)c2c(n1)N(c1ccc(Cl)cc1Cl)CC2 | 158 nM | 
5 | COc1ccc(N2CCc3c(-n4ccc(N5CCNC5=O)n4)cc(C)nc32)c(C(F)F)c1 | 56.2 nM | 
6 | Cc1cc(-n2ccc(-n3cc[nH]c3=O)n2)c2c(n1)N(c1ccc(C(F)(F)F)cc1C(F)(F)F)CC2 | 89.1 nM | 
7 | Cc1cc(-n2ccc(N3CCNC3=O)n2)c2c(n1)N(c1ccc(C#N)cc1C(F)(F)F)CC2 | 32.4 nM | 
8 | COc1ccc(N2CCc3c(-n4ccc(N5CCNC5=O)n4)cc(C)nc32)c(C)c1 [EMICERFONT] | 66.1 nM | half-life [2]: 3.7 h; Activity (Meriones unguiculatus [3]): Dose-dependent effect; Activity (Meriones unguiculatus [4]): Active; Kb [5]: 72.4 nM; Vd [6]: 4.7 L/kg; Activity (Meriones unguiculatus [7]): Active; Activity (Callithrix jacchus [8]): Dose-dependent effect; Kp at 1 h [9]: 3.7; Kp at 1 h [10]: 4.7; Activity (Callithrix jacchus [11]): Non-toxic; Activity (Meriones unguiculatus [12]): Active; Vd [13]: 2.4 L/kg; clearance [14]: 16 mL/min/kg; Activity [15]: inactive; half-life [16]: 1.6 h; clearance [17]: 19 mL/min/kg; bioavailability [18]: 65%; Activity (Rattus norvegicus): Dose-dependent effect; bioavailability [19]: 66%
9 | Cc1cc(-n2ccc(N3CCNC3=O)n2)c2c(n1)N(c1ccc(C#N)cc1C)CC2 | 67.6 nM | 
10 | CCOc1ccc(N2CCc3c(-n4ccc(N5CCNC5=O)n4)cc(C)nc32)c(C)c1 | 316 nM | 
11 | Cc1cc(-n2ccc(N3CCNC3=O)n2)c2c(n1)N(c1ccc(OC(F)(F)F)cc1C)CC2 | 67.6 nM | 
12 | COc1ccc(N2CCc3c(-n4ccc(N5CCOC5=O)n4)cc(C)nc32)c(C)c1 | 1950 nM | 
13 | COc1ccc(N2CCc3c(-n4ccc(-n5cc[nH]c5=O)n4)cc(C)nc32)c(C)c1 | 120 nM | 
14 | Cc1cc(-n2ccc(N3CCNC3=O)n2)c2c(n1)N(c1ccc(C#N)cc1OC(F)(F)F)CC2 | 120 nM | 
15 | CCc1cc(C#N)ccc1N1CCc2c(-n3ccc(N4CCNC4=O)n3)cc(C)nc21 | 50.1 nM | 
16 | COc1ccc(N2CCc3c(-n4ccc(N5CCCS5(=O)=O)n4)cc(C)nc32)c(C)c1 | 3240 nM | 
17 | Cc1cc(-n2ccc(N3CCNC3=O)n2)c2c(n1)N(c1ccc(-n3cccn3)cc1C)CC2 | 372 nM | 
18 | COc1cc(-n2cccn2)ccc1N1CCc2c(-n3ccc(-n4cc[nH]c4=O)n3)cc(C)nc21 | 363 nM | 
19 | COc1ccc(N2CCc3c(-n4ccc(N5CCCC5=O)n4)cc(C)nc32)c(C)c1 | 123 nM | 
20 | Cc1cc(-n2ccc(N3CCNC3=O)n2)c2c(n1)N(c1ccc(OC(C)C)cc1C)CC2 | 1230 nM | 
